Test results reported in ChEMBL document CHEMBL4732095, “Novel naphthylamide derivatives as dual-target antifungal inhibitors: Design, synthesis and biological evaluation” (Eur J Med Chem, 2021).
pIC50: −log10 of the molar value. Calls of active or inactive are those of the source. The calls are words filed in the database; no cut-off is given here.

Assays:
[1] = test system: Aspergillus fumigatus; assay: Antifungal activity against Aspergillus fumigatus KM8001 assessed as inhibition of microbial growth by NCCLS protocol based method; type: functional
Summary of the method: (§1)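 Broth MIC50 determined following NCCLS guidelines in Sabouraud medium, with fungal suspension in 24-well format. Compound tested at 0.0625, 0.125, 0.5, 1, 2, 4, 8 and 16 μg/mL. Plates cultured statically at 35 °C. MIC50 is the lowest concentration giving 50% growth inhibition. Naftifine and fluconazole served as positive controls.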

[2] = test system: Candida tropicalis; assay: Antifungal activity against Candida tropicalis ATCC 1369 assessed as inhibition of microbial growth by NCCLS protocol based method; type: functional; summary of the method: as §1
[3] = test system: Candida albicans; assay: Antifungal activity against Candida albicans ATCC 10231 assessed as inhibition of microbial growth by NCCLS protocol based method; type: functional; summary of the method: as §1
[4] = test system: Pichia kudriavzevii; assay: Antifungal activity against Candida krusei ATCC 6258 assessed as inhibition of microbial growth by NCCLS protocol based method; type: functional; summary of the method: as §1
[5] = test system: Nakaseomyces glabratus; assay: Antifungal activity against Candida glabrata ATCC 0001 assessed as inhibition of microbial growth by NCCLS protocol based method; type: functional; summary of the method: as §1
[6] = test system: Candida albicans; assay: Antifungal activity against fluconazole-resistant Candida albicans CaR assessed as inhibition of microbial growth by NCCLS protocol based method; type: functional
[7] = test system: Candida albicans; assay: Antifungal activity against Candida albicans ATCC SC5314 assessed as induction of cell fracture at 10 nM/mL by polarizing microscopy; type: functional, organism-based; conditions: dose 10.0 nmol/ml
Summary of the method: (§2)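 C. albicans ATCC SC5314 observed by polarizing microscopy over treatment time. Untreated, fluconazole- and naftifine-treated control groups were included. Cell density, dividing cells and cell fracture were assessed, with cell counts taken per field.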

[8] = biological target: T1, Lanosterol 14-alpha demethylase (Candida albicans (strain SC5314 / ATCC MYA-2876) (Yeast), UniProt P10613); assay: Inhibition of CYP51 in Candida albicans ATCC SC5314 assessed as lanosterol level at 4 ug/ml incubated for 48 hrs by LC/MS analysis; parameters: scale not given: the % may be the effect or the level left; conditions: candida albicans sc5314, 48 h, at 4 µg/mL
T1 sequence (P10613 whole entry): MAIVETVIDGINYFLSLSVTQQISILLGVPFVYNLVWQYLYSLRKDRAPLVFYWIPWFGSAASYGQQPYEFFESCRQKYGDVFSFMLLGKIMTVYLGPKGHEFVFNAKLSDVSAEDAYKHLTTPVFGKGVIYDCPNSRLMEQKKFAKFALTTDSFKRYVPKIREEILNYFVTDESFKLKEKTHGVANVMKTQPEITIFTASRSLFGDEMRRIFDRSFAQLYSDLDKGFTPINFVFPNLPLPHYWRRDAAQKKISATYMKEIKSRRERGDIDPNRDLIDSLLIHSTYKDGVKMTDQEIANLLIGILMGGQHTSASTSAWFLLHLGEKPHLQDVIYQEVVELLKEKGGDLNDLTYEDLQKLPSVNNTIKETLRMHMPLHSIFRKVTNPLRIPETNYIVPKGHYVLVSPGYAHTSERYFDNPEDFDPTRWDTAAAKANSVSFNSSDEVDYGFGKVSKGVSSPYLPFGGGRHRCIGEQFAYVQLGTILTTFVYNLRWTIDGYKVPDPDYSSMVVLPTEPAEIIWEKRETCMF
Summary of the method: (§3)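 C. albicans SC5314 cells exposed to compound (0.125, 0.5 or 4 μg/mL) for 48 h alongside untreated and naftifine/fluconazole-treated groups; sterol fraction analysed by LC-MS; each component expressed as percent of total sterols from peak area ratios.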

[9] = biological target: T1, Lanosterol 14-alpha demethylase; assay: Inhibition of CYP51 in Candida albicans ATCC SC5314 assessed as eburicol level at 0.5 ug/ml incubated for 48 hrs by LC/MS analysis (reference value: 1.4 %); parameters: scale not given: the % may be the effect or the level left; conditions: candida albicans sc5314, 48 h, at 0.5 µg/mL; summary of the method: as §3
[10] = test system: Candida albicans; assay: Antifungal activity against Candida albicans ATCC SC5314 assessed as reduction in cell division at 10 nM/mL by polarizing microscopy; type: functional, organism-based; conditions: dose 10.0 nmol/ml; summary of the method: as §2
[11] = biological target: T1, Lanosterol 14-alpha demethylase; assay: Inhibition of CYP51 in Candida albicans ATCC SC5314 assessed as lanosterol level at 0.125 ug/ml incubated for 48 hrs by LC/MS analysis; parameters: scale not given: the % may be the effect or the level left; conditions: candida albicans sc5314, 48 h, at 0.125 µg/mL
Summary of the method: (§4)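 C. albicans ATCC SC5314 cells exposed to drug at 0.125, 0.5 or 4 μg/mL for 48 h, alongside an untreated control. Sterols were extracted and analysed by LC-MS. Ergosterol, squalene, lanosterol, eburicol and unknown sterols are each given as % of total sterols, calculated from the peak area ratio of each component.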

[12] = biological target: T1, Lanosterol 14-alpha demethylase; assay: Inhibition of CYP51 in Candida albicans ATCC SC5314 assessed as ergosterol level at 4 ug/ml incubated for 48 hrs by LC/MS analysis (reference value: 95.1 %); parameters: scale not given: the % may be the effect or the level left; conditions: candida albicans sc5314, 48 h, at 4 µg/mL; summary of the method: as §3
[13] = biological target: T1, Lanosterol 14-alpha demethylase; assay: Inhibition of CYP51 in Candida albicans ATCC SC5314 assessed as unknown sterol level at 0.125 ug/ml incubated for 48 hrs by LC/MS analysis; parameters: scale not given: the % may be the effect or the level left; conditions: candida albicans sc5314, 48 h, at 0.125 µg/mL; summary of the method: as §4
[14] = test system: Candida albicans; assay: Antifungal activity against fluconazole-resistant Candida albicans 632 assessed as inhibition of microbial growth by NCCLS protocol based method; type: functional
[15] = biological target: T1, Lanosterol 14-alpha demethylase; assay: Inhibition of CYP51 in Candida albicans ATCC SC5314 assessed as squalene level at 4 ug/ml incubated for 48 hrs by LC/MS analysis; parameters: scale not given: the % may be the effect or the level left; conditions: candida albicans sc5314, 48 h, at 4 µg/mL; summary of the method: as §3
[16] = biological target: T1, Lanosterol 14-alpha demethylase; assay: Inhibition of CYP51 in Candida albicans ATCC SC5314 assessed as eburicol level at 4 ug/ml incubated for 48 hrs by LC/MS analysis (reference value: 1.4 %); parameters: scale not given: the % may be the effect or the level left; conditions: candida albicans sc5314, 48 h, at 4 µg/mL; summary of the method: as §3
[17] = biological target: T1, Lanosterol 14-alpha demethylase; assay: Inhibition of CYP51 in Candida albicans ATCC SC5314 assessed as ergosterol level at 0.125 ug/ml incubated for 48 hrs by LC/MS analysis (reference value: 95.1 %); parameters: scale not given: the % may be the effect or the level left; conditions: candida albicans sc5314, 48 h, at 0.125 µg/mL; summary of the method: as §4
[18] = biological target: T1, Lanosterol 14-alpha demethylase; assay: Inhibition of CYP51 in Candida albicans ATCC SC5314 assessed as ergosterol level at 0.5 ug/ml incubated for 48 hrs by LC/MS analysis (reference value: 95.1 %); parameters: scale not given: the % may be the effect or the level left; conditions: candida albicans sc5314, 48 h, at 0.5 µg/mL; summary of the method: as §3
[19] = biological target: T1, Lanosterol 14-alpha demethylase; assay: Inhibition of CYP51 in Candida albicans ATCC SC5314 assessed as unknown sterol level at 0.5 ug/ml incubated for 48 hrs by LC/MS analysis; parameters: scale not given: the % may be the effect or the level left; conditions: candida albicans sc5314, 48 h, at 0.5 µg/mL; summary of the method: as §3
[20] = test system: Candida albicans; assay: Antifungal activity against fluconazole-resistant Candida albicans 901 assessed as inhibition of microbial growth by NCCLS protocol based method; type: functional
[21] = test system: Candida albicans; assay: Antifungal activity against fluconazole-resistant Candida albicans 17# assessed as inhibition of microbial growth by NCCLS protocol based method; type: functional
[22] = biological target: T1, Lanosterol 14-alpha demethylase; assay: Inhibition of CYP51 in Candida albicans ATCC SC5314 assessed as lanosterol level at 0.5 ug/ml incubated for 48 hrs by LC/MS analysis; parameters: scale not given: the % may be the effect or the level left; conditions: candida albicans sc5314, 48 h, at 0.5 µg/mL; summary of the method: as §3
[23] = biological target: T1, Lanosterol 14-alpha demethylase; assay: Inhibition of CYP51 in Candida albicans ATCC SC5314 assessed as eburicol level at 0.125 ug/ml incubated for 48 hrs by LC/MS analysis (reference value: 1.4 %); parameters: scale not given: the % may be the effect or the level left; conditions: candida albicans sc5314, 48 h, at 0.125 µg/mL; summary of the method: as §4
[24] = test system: Candida albicans; assay: Antifungal activity against fluconazole-resistant Candida albicans 904 assessed as inhibition of microbial growth by NCCLS protocol based method; type: functional
[25] = biological target: T1, Lanosterol 14-alpha demethylase; assay: Inhibition of CYP51 in Candida albicans ATCC SC5314 assessed as unknown sterol level at 4 ug/ml incubated for 48 hrs by LC/MS analysis; parameters: scale not given: the % may be the effect or the level left; conditions: candida albicans sc5314, 48 h, at 4 µg/mL; summary of the method: as §3
[26] = biological target: T1, Lanosterol 14-alpha demethylase; assay: Inhibition of Candida albicans ATCC SC5314 CYP51 incubated for 30 mins by HPLC method
[27] = test system: Candida albicans; assay: Antifungal activity against Candida albicans ATCC SC5314 assessed as decrease in fungal cell density at 10 nM/mL by polarizing microscopy; type: functional, organism-based; conditions: dose 10.0 nmol/ml; summary of the method: as §2

CN(CC(=O)NCc1cccnc1)C(=O)c1ccc2ccccc2c1
MIC50 [1]: > 16 µg/mL | MIC50 [2]: 0.25 µg/mL | MIC50 [3]: 0.5 µg/mL | MIC50 [4]: 0.25 µg/mL | MIC50 [5]: 0.5 µg/mL

OC(Cn1cncn1)(Cn1cncn1)c1ccc(F)cc1F [FLUCONAZOLE]
MIC50 [6]: > 16 µg/mL | Activity [7]: Active | Activity [8]: 16.3% | Activity [9]: 42.5% | Activity [10]: Active | Activity [11]: 5.1% | Activity [12]: 12.7% | MIC50 [1]: > 16 µg/mL | MIC50 [2]: 0.25 µg/mL | MIC50 [3]: 0.25 µg/mL | MIC50 [4]: 1 µg/mL | Activity [13]: 3.6% | MIC50 [14]: 8 µg/mL | MIC50 [5]: 0.25 µg/mL | Activity [15]: 1.3% | Activity [16]: 64.5% | Activity [17]: 78.5% | Activity [18]: 43.9% | Activity [19]: 4.7% | MIC50 [20]: > 16 µg/mL | MIC50 [21]: 8 µg/mL | Activity [22]: 8.9% | Activity [23]: 12.8% | MIC50 [24]: 8 µg/mL | Activity [25]: 5.2% | pIC50 [26]: 6.94 | Activity [27]: Active

CN(CC(=O)NCc1cccnc1)C(=O)c1cccc2ccccc12
MIC50 [1]: > 16 µg/mL | MIC50 [2]: 0.25 µg/mL | MIC50 [3]: 0.5 µg/mL | MIC50 [4]: 0.5 µg/mL | MIC50 [5]: 2 µg/mL

O=C(NC(Cn1ccnc1)C(=O)NC1CCCCC1)c1cccc2ccccc12 (configuration not stated)
MIC50 [1]: > 16 µg/mL | MIC50 [2]: 1 µg/mL | MIC50 [3]: 0.5 µg/mL | MIC50 [4]: 0.5 µg/mL | MIC50 [5]: 0.25 µg/mL

CN(CC(=O)Nc1ccncc1)C(=O)c1ccc2ccccc2c1
MIC50 [1]: 8 µg/mL | MIC50 [2]: 0.25 µg/mL | MIC50 [3]: 0.25 µg/mL | MIC50 [4]: 1 µg/mL | MIC50 [5]: 0.5 µg/mL

O=C(NC(Cn1ccnc1)C(=O)NCc1ccncc1)c1cccc2ccccc12 (configuration not stated)
MIC50 [1]: 8 µg/mL | MIC50 [2]: 0.25 µg/mL | MIC50 [3]: 0.25 µg/mL | MIC50 [4]: 0.5 µg/mL | MIC50 [5]: 0.5 µg/mL

CN(CC(=O)NCc1ccncc1)C(=O)c1cccc2ccccc12
MIC50 [1]: 8 µg/mL | MIC50 [2]: 0.5 µg/mL | MIC50 [3]: 1 µg/mL | MIC50 [4]: 2 µg/mL | MIC50 [5]: 1 µg/mL
